PMC3841656 (Pharmaceutical Research, 2013)

What was measured:
Format in all cases: physicochemical
[1] = Equilibrium solubility in soybean oil; conditions: 37°C, HPLC
Method in brief: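 The drug was added in excess to triplicate sealed glass vials of soybean oil (2 g, later 1 g), vortexed and incubated at 37°C. Samples were taken at 24, 48 and 72 h or longer after centrifugation at 37°C, 2,800 g for 30 min. Supernatant (20–30 mg) was diluted in 66% v/v chloroform/methanol and quantified by C18 RP-HPLC-UV against a standard curve. Equilibrium was taken when consecutive 24-h points differed <10%; mean ± SD, n ≥ 3.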

[2] = Equilibrium solubility in PEG400, ambient conditions; conditions: PEG400, 37°C, ambient milieu (0.32% w/w water)
Method in brief: (§1)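 Excess drug was added to triplicate sealed glass vials of excipient (2 g, later 1 g) and held at 37°C with periodic vortexing. Vials were centrifuged at 37°C, 2,800 g for 30 min and sampled at 24, 48 and 72 h or longer. Supernatant (20–30 mg) was diluted in 7% v/v chloroform/methanol and analysed by C18 RP-HPLC-UV. Equilibrium was taken when consecutive 24-h samples differed <10%; mean ± SD, n ≥ 3.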

[3] = Equilibrium solubility in polysorbate 80; conditions: polysorbate 80, 37°C, HPLC
Method in brief: as §1

[4] = Solubility in PEG400 under dry conditions; conditions: two tailed t-test, ambient vs dry

SMILES | equilibrium solubility in SBO [1] | equilibrium solubility in PEG400 [2] | also measured
CCOc1nc2cccc(C(=O)O)c2n1Cc1ccc(-c2ccccc2-c2nnn[nH]2)cc1 [Candesartan] | less than the limit of detection | 13.8 ± 1.5 mg/g | –
C#C[C@]1(O)CC[C@H]2[C@@H]3CCc4cc(O)ccc4[C@H]3CC[C@@]21C [Ethinylestradiol] | – | high solubility | equilibrium solubility in PS80 [3]: high solubility
COc1ccc2c(c1)c(CC(=O)O)c(C)n2C(=O)c1ccc(Cl)cc1 [Indomethacin] | – | – | difference in PEG400 solubility between ambient and dry conditions [4]: no significant difference

Continued, in another order:

equilibrium solubility in SBO [1] | equilibrium solubility in PEG400 [2] | SMILES | also measured
less than the limit of detection | – | CC(C)(Oc1ccc(CCNC(=O)c2ccc(Cl)cc2)cc1)C(=O)O [Bezafibrate] | –
less than the limit of detection | – | COc1ccc(Cl)cc1C(=O)NCCc1ccc(S(=O)(=O)NC(=O)NC2CCCCC2)cc1 [Glibenclamide] | –
less than the limit of detection | – | N[C@@H](Cc1cc(I)c(Oc2cc(I)c(O)c(I)c2)c(I)c1)C(=O)O [Levothyroxine] | –
– | high solubility | CC(C)(C)NC(=O)[C@@H]1C[C@@H]2CCCC[C@@H]2CN1C[C@@H](O)[C@H](Cc1ccccc1)NC(=O)[C@H](CC(N)=O)NC(=O)c1ccc2ccccc2n1 [Saquinavir] | –
